Source: ChEMBL document CHEMBL1926518, “Synthesis of macrolones with central piperazine ring in the linker and its influence on antibacterial activity” (2011)
Values after ≈ are worked out from the molar mass of the structure shown.

Legend:
Type in all cases: functional
Staphylococcus aureus [1] = assay: Antibacterial activity against erythromycin-sensitive Staphylococcus aureus ATCC 13709 by broth microdilution technique
In short: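 MIC by broth microdilution per CLSI guidelines with doubling dilutions of compounds. Before testing, staphylococci were grown on Mueller–Hinton agar. Values reported in µg/mL.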

Moraxella catarrhalis = assay: Antibacterial activity against Moraxella catarrhalis ATCC 23246 by broth microdilution technique
In short: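 MIC by broth microdilution per CLSI guidelines with doubling dilutions of compounds. Before testing, organisms were grown on Columbia agar with 5% sheep blood. Values reported in µg/mL.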

Streptococcus pyogenes [2] = assay: Antibacterial activity against inducible macrolide, licosamide and streptogramin-resistant Streptococcus pyogenes Finland 11 by broth microdilution technique
In short: (§1)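 MICs were determined by CLSI broth microdilution, with double dilutions of compound. In the streptococcal medium, 5% horse serum replaced lysed blood. Streptococci were grown on Columbia agar with 5% sheep blood before testing. Results are given in µg/mL.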

Staphylococcus aureus [3] = assay: Antibacterial activity against inducible macrolide, licosamide and streptogramin-resistant Staphylococcus aureus 90256/97 by broth microdilution technique
In short: (§2)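 MICs were determined by CLSI broth microdilution, with double dilutions of compound. Staphylococci were grown on Mueller–Hinton agar before testing. Results are given in µg/mL.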

Streptococcus pyogenes [4] = assay: Antibacterial activity against efflux-mediated macrolide-resistant Streptococcus pyogenes 3 Finland by broth microdilution technique; in short: as §1
Staphylococcus aureus [5] = assay: Antibacterial activity against efflux-mediated macrolide-resistant Staphylococcus aureus PK1 by broth microdilution technique; in short: as §2
Streptococcus pyogenes [6] = assay: Antibacterial activity against constitutive macrolide, licosamide and streptogramin-resistant Streptococcus pyogenes 166 GR-Micro by broth microdilution technique; in short: as §1
Streptococcus pneumoniae [7] = assay: Antibacterial activity against inducible macrolide-resistant, constitutive licosamide and streptogramin-resistant Streptococcus pneumoniae 134 GR-Micro by broth microdilution technique; in short: as §1
Streptococcus pneumoniae [8] = assay: Antibacterial activity against erythromycin-sensitive Streptococcus pneumoniae SP030 by broth microdilution technique
In short: (§3)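 Streptococcal MICs by CLSI broth microdilution with doubling dilutions, but with 5% horse serum in the medium in place of lysed blood. Before testing, strains were grown on Columbia agar with 5% sheep blood. Values reported in µg/mL.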

Streptococcus pyogenes [9] = assay: Antibacterial activity against erythromycin-sensitive Streptococcus pyogenes 3565 by broth microdilution technique; in short: as §3
Haemophilus influenzae = assay: Antibacterial activity against Haemophilus influenzae ATCC 49247 by broth microdilution technique
In short: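 MIC by broth microdilution per CLSI guidelines with doubling dilutions of compounds. Before testing, organisms were grown on Mueller-Hinton chocolate agar. Values reported in µg/mL.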

Staphylococcus aureus [10] = assay: Antibacterial activity against constitutive macrolide, licosamide and streptogramin-resistant Staphylococcus aureus PK2 by broth microdilution technique; in short: as §2
Streptococcus pneumoniae [11] = assay: Antibacterial activity against constitutive macrolide, licosamide and streptogramin-resistant Streptococcus pneumoniae 58 Spain by broth microdilution technique; in short: as §1
Streptococcus pneumoniae [12] = assay: Antibacterial activity against efflux-mediated macrolide-resistant Streptococcus pneumoniae Ci137 by broth microdilution technique; in short: as §1

Structure (SMILES) | MIC (Staphylococcus aureus [1]) [µg/mL] | MIC (Moraxella catarrhalis) [µg/mL] | MIC (Streptococcus pyogenes [2]) [µg/mL] | MIC (Staphylococcus aureus [3]) [µg/mL] | MIC (Streptococcus pyogenes [4]) [µg/mL] | MIC (Staphylococcus aureus [5]) [µg/mL] | MIC (Streptococcus pyogenes [6]) [µg/mL] | MIC (Streptococcus pneumoniae [7]) [µg/mL] | MIC (Streptococcus pneumoniae [8]) [µg/mL] | MIC (Streptococcus pyogenes [9]) [µg/mL] | MIC (Haemophilus influenzae) [µg/mL] | MIC (Staphylococcus aureus [10]) [µg/mL] | MIC (Streptococcus pneumoniae [11]) [µg/mL] | MIC (Streptococcus pneumoniae [12]) [µg/mL]
CCOC(=O)c1cn(CC)c2ccc(C#CCN3CCN(C(=O)OC(C)(C)C)CC3)cc2c1=O | > 64 | > 64 | > 64 | > 64 | > 64 | > 64 | > 64 | > 64 | > 64 | > 64 | > 64 | > 64 | > 64 | > 64
CCOC(=O)c1cn(CC)c2ccc(C#CCN3CCNCC3)cc2c1=O | > 64 | > 64 | > 64 | > 64 | > 64 | > 64 | > 64 | > 64 | > 64 | > 64 | > 64 | > 64 | > 64 | > 64
CCOC(=O)c1cn(C2CC2)c2ccc(C#CCN3CCN(C(=O)OC(C)(C)C)CC3)cc2c1=O | > 64 | > 64 | > 64 | > 64 | > 64 | > 64 | > 64 | > 64 | > 64 | > 64 | > 64 | > 64 | > 64 | > 64
CCOC(=O)c1cn(C2CC2)c2ccc(C#CCN3CCNCC3)cc2c1=O | > 64 | > 64 | > 64 | > 64 | > 64 | > 64 | > 64 | > 64 | > 64 | > 64 | > 64 | > 64 | > 64 | > 64
CCOC(=O)c1cn(CC)c2ccc(/C=C/CN3CCN(C(=O)OC(C)(C)C)CC3)cc2c1=O | > 64 | > 64 | > 64 | > 64 | > 64 | > 64 | > 64 | > 64 | 64 (≈ 136 µM) | > 64 | > 64 | > 64 | > 64 | > 64
CCOC(=O)c1cn(CC)c2ccc(/C=C/CN3CCNCC3)cc2c1=O | > 64 | > 64 | > 64 | > 64 | > 64 | > 64 | > 64 | > 64 | 64 (≈ 173 µM) | > 64 | > 64 | > 64 | > 64 | > 64
CCOC(=O)c1cn(CC)c2ccc(C#CCN3CCN(CCC(=O)O[C@H]4[C@H](C)O[C@@H](O[C@H]5[C@H](C)[C@@H](O[C@@H]6O[C@H](C)C[C@H](N(C)C)[C@H]6O)[C@](C)(OC)C[C@@H](C)C(=O)[C@H](C)[C@@H](O)[C@](C)(O)[C@@H](CC)OC(=O)[C@@H]5C)C[C@@]4(C)OC)CC3)cc2c1=O | 0.25 (≈ 0.214 µM) | 1 (≈ 0.855 µM) | ≤ 0.125 | > 64 | – | 32 (≈ 27.4 µM) | 8 (≈ 6.84 µM) | 1 (≈ 0.855 µM) | ≤ 0.125 | ≤ 0.125 | 4 (≈ 3.42 µM) | > 64 | ≤ 0.125 | ≤ 0.125
CCOC(=O)c1cn(C2CC2)c2ccc(C#CCN3CCN(CCC(=O)O[C@H]4[C@H](C)O[C@@H](O[C@H]5[C@H](C)[C@@H](O[C@@H]6O[C@H](C)C[C@H](N(C)C)[C@H]6O)[C@](C)(OC)C[C@@H](C)C(=O)[C@H](C)[C@@H](O)[C@](C)(O)[C@@H](CC)OC(=O)[C@@H]5C)C[C@@]4(C)OC)CC3)cc2c1=O | 4 (≈ 3.39 µM) | 4 (≈ 3.39 µM) | 0.5 (≈ 0.423 µM) | > 64 | ≤ 0.125 | > 64 | 16 (≈ 13.5 µM) | 4 (≈ 3.39 µM) | ≤ 0.125 | ≤ 0.125 | > 64 | > 64 | 4 (≈ 3.39 µM) | ≤ 0.125
CCOC(=O)c1cn(C2CC2)c2ccc(CCCN3CCN(CCC(=O)O[C@H]4[C@H](C)O[C@@H](O[C@H]5[C@H](C)[C@@H](O[C@@H]6O[C@H](C)C[C@H](N(C)C)[C@H]6O)[C@](C)(O)C[C@@H](C)CN(C)[C@H](C)[C@@H](OC)[C@](C)(O)[C@@H](CC)OC(=O)[C@@H]5C)C[C@@]4(C)OC)CC3)cc2c1=O | 4 (≈ 3.33 µM) | – | 0.25 (≈ 0.208 µM) | > 64 | 1 (≈ 0.833 µM) | > 64 | 32 (≈ 26.7 µM) | > 64 | ≤ 0.125 | ≤ 0.125 | 16 (≈ 13.3 µM) | > 64 | 32 (≈ 26.7 µM) | ≤ 0.125
CC[C@H]1OC(=O)[C@H](C)[C@@H](O[C@H]2C[C@@](C)(OC)[C@@H](OC(=O)CCN3CCN(CCCc4ccc5c(c4)c(=O)c(C(=O)O)cn5CC)CC3)[C@H](C)O2)[C@H](C)[C@@H](O[C@@H]2O[C@H](C)C[C@H](N(C)C)[C@H]2O)[C@](C)(O)C[C@@H](C)CN(C)[C@H](C)[C@@H](OC)[C@]1(C)O | ≤ 0.125 | 0.5 (≈ 0.431 µM) | ≤ 0.125 | 4 (≈ 3.45 µM) | ≤ 0.125 | 0.25 (≈ 0.215 µM) | 32 (≈ 27.6 µM) | 16 (≈ 13.8 µM) | ≤ 0.125 | ≤ 0.125 | 1 (≈ 0.862 µM) | > 64 | ≤ 0.125 | ≤ 0.125
CC[C@H]1OC(=O)[C@H](C)[C@@H](O[C@H]2C[C@@](C)(OC)[C@@H](OCCCN3CCN(CCCc4ccc5c(c4)c(=O)c(C(=O)O)cn5CC)CC3)[C@H](C)O2)[C@H](C)[C@@H](O[C@@H]2O[C@H](C)C[C@H](N(C)C)[C@H]2O)[C@](C)(O)C[C@@H](C)CN(C)[C@H](C)[C@@H](O)[C@]1(C)O | 8 (≈ 7.06 µM) | – | 4 (≈ 3.53 µM) | > 64 | 8 (≈ 7.06 µM) | 32 (≈ 28.3 µM) | > 64 | 32 (≈ 28.3 µM) | ≤ 0.125 | 0.5 (≈ 0.442 µM) | 32 (≈ 28.3 µM) | > 64 | 8 (≈ 7.06 µM) | 0.25 (≈ 0.221 µM)
